# Screens from PubChem.
# Most compounds without a hit are left out; they make up all but 5.3% or so of the library.
# Mdm2-MdmX inh: inhibitors of human Mdm2-MdmX association, primary screen, cell-based, luminescence, split luciferase, SaOS-2, uHTS | SaOS-2 split-luciferase Mdm2/MdmX complementation | inhibition, % at 8 µM | 330,000 tested, 3% active | AID 485346, 2010;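 active = inhibition of at least 50% at 8 µM in the primary screen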
# Target sequence (O15151 whole entry, looked up): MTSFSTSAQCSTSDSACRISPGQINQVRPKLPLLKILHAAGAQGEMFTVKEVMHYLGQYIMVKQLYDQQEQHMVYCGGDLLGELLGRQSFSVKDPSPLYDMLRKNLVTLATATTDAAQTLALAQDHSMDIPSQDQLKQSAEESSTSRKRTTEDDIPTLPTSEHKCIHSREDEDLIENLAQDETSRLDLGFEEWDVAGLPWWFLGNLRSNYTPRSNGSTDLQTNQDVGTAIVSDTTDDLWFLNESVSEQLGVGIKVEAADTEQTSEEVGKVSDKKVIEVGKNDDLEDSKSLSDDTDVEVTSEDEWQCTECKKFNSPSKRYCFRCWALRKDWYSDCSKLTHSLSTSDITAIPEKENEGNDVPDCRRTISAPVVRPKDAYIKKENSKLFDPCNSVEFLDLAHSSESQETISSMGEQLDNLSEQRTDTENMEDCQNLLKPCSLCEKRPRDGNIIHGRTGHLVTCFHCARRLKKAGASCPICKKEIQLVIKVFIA
# Target sequence (Q00987 whole entry, looked up): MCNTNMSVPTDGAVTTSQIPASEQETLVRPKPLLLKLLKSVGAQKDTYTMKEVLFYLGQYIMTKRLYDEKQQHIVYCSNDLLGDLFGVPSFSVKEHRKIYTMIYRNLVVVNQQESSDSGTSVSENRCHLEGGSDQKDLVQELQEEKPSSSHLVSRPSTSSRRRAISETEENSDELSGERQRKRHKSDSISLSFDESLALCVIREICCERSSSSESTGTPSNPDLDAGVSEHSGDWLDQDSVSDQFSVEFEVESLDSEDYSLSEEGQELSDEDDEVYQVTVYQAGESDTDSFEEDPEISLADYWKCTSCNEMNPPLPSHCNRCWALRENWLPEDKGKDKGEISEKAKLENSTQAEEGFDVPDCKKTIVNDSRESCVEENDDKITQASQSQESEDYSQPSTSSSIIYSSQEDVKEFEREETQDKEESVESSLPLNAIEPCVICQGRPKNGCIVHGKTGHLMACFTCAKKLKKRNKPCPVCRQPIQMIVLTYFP
# NALP3 yeast inh: NALP3 inflammasome inhibitors in reconstituted yeast, primary screen, luminescence, uHTS | AID 2825, 2010 | Yeast reconstituted NLRP3/ASC/caspase-1, beta-gal luminescence, 24 h | inhibition, % at 10 µM | 330,000 tested, 0.39% active;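 active = inhibition of 50% or more; inactive = inhibition below 50%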;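 note: plate controls were induced DMSO wells for no effect and uninduced yeast grown without galactose for full effect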
# T cruzi inh: inhibitors of intracellular T. cruzi growth, primary screen, luminescence, NIH3T3 host cells; inhibition, % (no concentration beside the values); 300,000 tested, 1.4% active; T. cruzi beta-gal in NIH3T3, 90 h;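 active = mean inhibition across valid replicates above about 55%, limit read from the data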;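 note: signal also drops with host cell toxicity which is not excluded here; 0% = plate median of DMSO wells and 100% = zero luminescence signal; higher percent means less beta-gal luminescence so fewer parasites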
#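 Assay system: NIH/3T3 fibroblasts plus reporter T. cruzi. Amount: NIH/3T3 cells, 5,000 per well. Buffer or medium: DMEM, 2% fetal bovine serum. Doses: compound pinned at 50 nL/well, DMSO. Schedule: ≥90 h infection period, 3 h prior cell attachment. Signal: luminescent β-galactosidase signal after 60 min lysis. Read-out: parasite load inhibition, %.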
# Calb FLC: C. albicans growth inhibition with fluconazole, primary screen, CaCi-2 strain, Alamar Blue fluorescence. 300,000 tested, 0.57% active. growth inhibition, % (test concentration not listed). AID 1979, 2009. C. albicans CaCi-2 (fluconazole-resistant clinical isolate) + fluconazole, 48 h;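 active = growth inhibition above about 58% in most replicates, limit read from the data, passing the limit was not always enough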;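 note: all wells also contain fluconazole at 8 µg/ml as a sub-toxic cotreatment; 0% = median of DMSO wells and 100% = median of geldanamycin control wells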
# Beta apoptosis: inhibitors of cytokine-induced beta cell apoptosis, primary screen, luminescence; 300,000 tested, 0.8% active; protection from apoptosis, % (concentration not given with the values); AID 435005, 2010; INS-1E cytokine-induced death, ATP luminescence, 48 h; percent of positive-control rescue, neutral wells zero;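 active = Every replicate reaches about 75%, or at least half do and their mean reaches it too, limit read from the data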;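 note: 0% = cytokine-treated negative control wells and 100% = positive control rescue; higher means more ATP so stronger rescue from cytokine killing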
# CSC inhib: cancer stem cell viability inhibitors, primary screen, luminescence; cancer stem cell-like cells viability; AID 2717, 2010; 300,000 tested, 1.1% active; inhibition, % at 7.5 µM; in the data active = inhibition above about 75%; tested in HMLE shEcad cells
# NALP3 yeast conf: NALP3 inhibitors retested in yeast, confirmation, luminescence, single concentration; yeast expressing human NALP3; 1,300 tested, 81% active; inhibition, % at 10 µM; shares compounds with NALP3 yeast inh; AID 435006, 2010; in the data active = inhibition above about 48%
# Casp1 ASC ctr: CASP1-PYCARD signaling inhibition in yeast, confirmatory test, counterassay for NLRP3 inhibitor program, one-dose; shares compounds with NALP3 yeast inh; yeast expressing Caspase-1-ASC, luminescence counter screen; inhibition, % at 10 µM; 1,000 tested, 66% active
# NALP3 retest: NALP3 inhibitors in yeast, repeat test, confirmation, luminescence, single concentration, retest | shares compounds with NALP3 yeast inh | yeast expressing human NALP3, luminescence read-out | inhibition, % at 10 µM | 1,000 tested, 53% active
# Mdm2 MdmX conf: Mdm2-MdmX complex disruptors, retested hits, confirmation, luminescence, single concentration; shares compounds with Mdm2-MdmX inh; Mdm2-MdmX binding, luminescent assay; inhibition, % at 8 µM; 10,000 tested, 55% active; in the data active = inhibition above about 40%
# FLuc counter: full-length luciferase signal inhibition, confirmation, counter-screen for Mdm2/MdmX interaction inhibitor project, cell-based, single concentration, SaOS-2; shares compounds with Mdm2-MdmX inh; SaOS-2 full-length luciferase counterscreen, luminescence; inhibition, % at 8 µM; 6,200 tested, 77% active; AID 504607, 2011;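 active = mean inhibition at 8 µM reaching about 37%, which flags the compound as non-specific, limit read from the data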;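 note: p53-null SaOS-2 cells with luciferase driven by a doxycycline-inducible promoter; compound on cells about two nights before reading with doxycycline added after day one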
# Numbers without * were called inactive; . = no result given; + = active, no number. Cut-off read from the data, not from the text of the source, unless noted: active = inhibition above about 50%; inactive = the rest.
SMILES,Mdm2-MdmX inh,NALP3 yeast inh,T cruzi inh,Calb FLC,Beta apoptosis,CSC inhib,NALP3 yeast conf,Casp1 ASC ctr,NALP3 retest,Mdm2 MdmX conf,FLuc counter
O=C(O)c1ccc(S(=O)(=O)/N=C2\C=C(Nc3ccccc3F)C(=O)c3ccccc32)cc1,72.3*,93.9*,28.3,-6.5,99.3*,103.8*,82.7*,99.3*,97.4*,64.8*,5.2
Cc1nc2ccccc2c(N)c1C(=O)/C=C/c1ccccc1,76.3*,74.7*,51.8,30.5,8.2,45.5,74.2*,55.9*,37.8,33.0,75.0*
COc1cc(/C=N/NC(N)=S)ccc1OCC(=O)Nc1ccc(C)cc1,-14.0,8.9,-13.5,15.1,-5.5,1.2,.,.,.,.,.
COc1ccc(OC)c(C(C[N+](=O)[O-])c2c(C)cc3ccccn23)c1 (stereo not given),68.1*,64.0*,14.5,12.4,1.3,22.8,44.0,66.7*,37.2,49.5*,11.4
COc1ccc(CC(=O)Nc2ccc(-c3noc(-c4cc(OC)c(OC)c(OC)c4)n3)cc2)cc1,50.0*,57.9*,.,.,.,-1.1,23.5,.,.,51.5*,79.3*
C=C1/C=C(\C)[C@](C)(O)C[C@H](O)CC(=O)[C@H](O)[C@@H](O)[C@H](C)C[C@H](C)OC(=O)/C(C)=C/CC/C=C/[C@@H]2O[C@H]2C[C@H](C)C1,97.2*,83.2*,.,.,92.3*,.,88.7*,.,.,-28.4,.
CCN(CC)C(=O)Cn1cc(S(=O)(=O)Cc2cccc([N+](=O)[O-])c2)c2ccccc21,-10.3,-13.6,10.2,-2.0,1.7,-10.3,.,.,.,.,.
O=C(NCCN1CCOCC1)C1CCN(c2ncnc3c2sc2cccc(F)c23)CC1,26.9,30.3,-3.9,0.6,8.8,1.1,.,.,.,.,.
Cc1ccc(N2CC(C(=O)OCC(=O)C(C)(C)C)CC2=O)cc1C (stereo not given),4.7,-1.8,-2.8,-13.2,.,-4.9,.,.,.,.,.
C/C(=N/NC(=O)c1ccc(C(C)(C)C)cc1)c1ccccn1,93.2*,65.7*,39.8,-7.4,111.1*,60.4,55.0*,83.2*,78.7*,43.5*,55.3*
O=C(N[C@@H]1C/C=C\C[C@@H](CC(=O)N(CCO)Cc2ccccc2)C(=O)NC[C@H](c2ccccc2)OC1=O)OCC1c2ccccc2-c2ccccc21,61.1*,27.4,.,.,10.5,.,.,.,.,10.8,.
O=c1c2cc(Cl)cc(Cl)c2nc2n1CCC2,6.3,-4.3,-6.2,-0.5,-5.1,-8.5,.,.,.,.,.
Cc1nc(SCc2cccc(C(=O)O)c2)nc2c1CCCC2,-1.5,-0.6,4.8,-5.7,0.1,2.0,.,.,.,.,.
COc1ccc(-n2cc(-c3ccccc3)c3c(=O)[nH]cnc32)cc1,3.8,-104.5,-21.3,56.6,-13.3,-5.3,-16.6,.,.,.,.
O=C(NC(Nc1nc2ccc([N+](=O)[O-])cc2s1)(C(F)(F)F)C(F)(F)F)c1ccccc1Cl,100.4*,73.6*,55.3*,64.5,109.2*,97.8*,94.1*,86.5*,93.5*,100.1*,15.1
CCCOc1ccc(C(=O)C(CN2CCOCC2)c2ccccc2)cc1 (stereo not given),91.3*,27.1,-8.8,1.4,79.0*,6.2,.,.,.,84.5*,25.6
CCN1C(=O)[C@H]2[C@H]3CN=C(SCc4ccc(Cl)cc4)N3[C@@](Cc3ccccc3)(C(=O)OC)[C@H]2C1=O,48.4,.,.,.,.,.,.,.,.,.,.
Cc1cc(Nc2ccc3c(c2)OCCO3)n2nc(C)nc2n1,-18.3,-1.4,-3.8,2.7,-1.6,-3.2,.,.,.,.,.
